Measured values: ChEMBL document CHEMBL4219220, “Novel compounds that target lipoprotein lipase and mediate growth arrest in acute lymphoblastic leukemia” (Bioorg Med Chem Lett, 2018)
Active and inactive are the calls of the source. No cut-off for these calls is given here.

Tests used:
SUP-B15 [1] = test: Antiproliferative activity in human SUP-B15 cells assessed as inhibition of cell proliferation at 50 uM incubated for 72 hrs by CCK8 assay; type: functional, cell-based
Procedure, shortened: (§1)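 REH (Ph-negative, peripheral blood derived) and SupB15 (Ph-positive, bone marrow derived) B-ALL cells seeded at 50,000 cells/well in 96-well plates. Single test concentration of 50 μM (final) for 72 h, with untreated cells as controls. Proliferation read by CCK-8 (reagent 2 h at 37° C, absorbance 450 nm). Mean ± SEM, N = 3.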

REH [2] = test: Antiproliferative activity in human REH cells assessed as inhibition of cell proliferation at 50 uM incubated for 72 hrs by CCK8 assay; type: functional; procedure, shortened: as §1
REH [3] = test: Induction of cell death in human REH cells co-cultured with bone marrow stromal cells assessed as reduction in live cell population of suspended floater cells at 20 to 40 uM; type: functional, cell-based
Procedure, shortened: (§2)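 REH leukemic cells in co-culture with bone marrow stromal cells. Two fractions were scored: suspended floaters (FL), and phase dim (PD) cells lying beneath the stromal layer. Read-outs were live cell population and cell death.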

REH [4] = test: Antiproliferative activity in human REH cells assessed as inhibition of cell proliferation incubated for 72 hrs by CCK8 assay; type: functional, cell-based
Procedure, shortened: (§3)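 Dose-response in REH and SupB15 cells. Proliferation read by CCK-8 after 72 h of compound exposure (reagent 2 h at 37° C, absorbance 450 nm). IC50 taken from the dose-response curve.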

REH [5] = test: Induction of cell death in human REH cells co-cultured with bone marrow stromal cells assessed as increase in cell death of suspended floater cells at 20 to 40 uM; type: functional, cell-based; procedure, shortened: as §2
REH [6] = test: Induction of cell death in human REH cells co-cultured with bone marrow stromal cells assessed as reduction in live cell population of phase dim cells buried underneath bone marrow stromal layer at 20 to 40 uM; type: functional, cell-based; procedure, shortened: as §2
REH [7] = test: Induction of cell death in human REH cells co-cultured with bone marrow stromal cells assessed as increase in cell death of phase dim cells buried underneath bone marrow stromal layer at 20 to 40 uM; type: functional, cell-based; procedure, shortened: as §2
Albumin = Albumin (Homo sapiens, UniProt P02768); test: Binding affinity to serum albumin (unknown origin) at 1 to 100 uM; type: ADME; conditions: read-out: PB
Sequence of Albumin (P02768 whole entry): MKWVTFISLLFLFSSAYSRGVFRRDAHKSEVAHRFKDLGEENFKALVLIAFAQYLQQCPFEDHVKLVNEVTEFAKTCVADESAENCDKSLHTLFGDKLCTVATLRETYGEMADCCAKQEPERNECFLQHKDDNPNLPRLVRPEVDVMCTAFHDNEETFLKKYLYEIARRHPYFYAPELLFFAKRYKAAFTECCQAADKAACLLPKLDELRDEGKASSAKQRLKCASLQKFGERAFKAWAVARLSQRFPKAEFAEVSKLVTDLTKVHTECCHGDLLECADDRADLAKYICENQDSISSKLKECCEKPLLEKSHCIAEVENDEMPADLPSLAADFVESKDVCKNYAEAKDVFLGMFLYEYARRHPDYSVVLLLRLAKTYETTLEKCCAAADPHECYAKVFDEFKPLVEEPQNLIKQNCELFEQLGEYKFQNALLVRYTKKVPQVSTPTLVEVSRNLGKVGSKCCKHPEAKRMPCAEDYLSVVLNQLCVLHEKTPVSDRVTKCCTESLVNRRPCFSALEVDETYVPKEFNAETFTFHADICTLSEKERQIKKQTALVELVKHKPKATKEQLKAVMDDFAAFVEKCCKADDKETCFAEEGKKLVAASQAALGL

SUP-B15 [8] = test: Antiproliferative activity in human SUP-B15 cells assessed as inhibition of cell proliferation incubated for 72 hrs by CCK8 assay; type: functional, cell-based; conditions: SUP-B15, 72 h; procedure, shortened: as §3

For CC1(C)C(C(=O)NCCCN2CCOCC2)C1c1ccc(F)cc1 (configuration not stated), the inhibition (SUP-B15 [1]) was “inactive” and the inhibition (REH [2]) was “Active”.
With CC1C=NN=C1C(C)NC(=O)C1C(c2ccc(F)cc2)C1(C)C (configuration not stated) the inhibition (SUP-B15 [1]) was “inactive” and the inhibition (REH [2]) was “Active”.
For Cc1nc[nH]c1CCCCNC(=O)C1C(c2ccc(F)cc2)C1(C)C (configuration not stated), the inhibition (SUP-B15 [1]) was “inactive” and the inhibition (REH [2]) was “Active”.
With Cc1cccc(=O)n1CCCNC(=O)C1C(c2ccc(F)cc2)C1(C)C (configuration not stated) the inhibition (SUP-B15 [1]) was “inactive” and the inhibition (REH [2]) was “Active”.
In the case of CC1(C)C(C(=O)N2CC(c3cccnc3)C2)C1c1ccc(F)cc1 (configuration not stated), the inhibition (SUP-B15 [1]) is reported as “inactive” and the inhibition (REH [2]) is reported as “Active”.
With Cc1cccnc1CN1CCN(C(=O)C2C(c3ccc(F)cc3)C2(C)C)CC1 (configuration not stated) the inhibition (SUP-B15 [1]) was “inactive” and the inhibition (REH [2]) was “Active”.
For CC1(C)C(C(=O)NCCNc2cccnc2)C1c1ccc(F)cc1 (configuration not stated), the inhibition (SUP-B15 [1]) was “inactive” and the inhibition (REH [2]) was “Active”.
With Cc1nccn1-c1ccccc1CNC(=O)C1C(c2ccc(F)cc2)C1(C)C (configuration not stated) the inhibition (SUP-B15 [1]) was “inactive” and the inhibition (REH [2]) was “Active”.
CSCc1nc(CNC(=O)C2C(c3ccc(F)cc3)C2(C)C)no1 (configuration not stated) was tested, and the inhibition (SUP-B15 [1]) was “inactive” and the inhibition (REH [2]) was “Active”.
COCc1cc(CNC(=O)C2C(c3ccc(F)cc3)C2(C)C)n[nH]1 (configuration not stated) was tested, and the inhibition (SUP-B15 [1]) was “inactive” and the inhibition (REH [2]) was “Active”.
For CC1(C)C(C(=O)NCCCc2cnc(N)s2)C1c1ccc(F)cc1 (configuration not stated), the inhibition (SUP-B15 [1]) was “inactive” and the inhibition (REH [2]) was “Active”.
In the case of CSc1ncc(CNC(=O)C2C(c3ccc(F)cc3)C2(C)C)n1C (configuration not stated), the inhibition (SUP-B15 [1]) is reported as “inactive” and the inhibition (REH [2]) is reported as “Active”.
With CC1(C)C(C(=O)NCc2noc(-c3ccco3)n2)C1c1ccc(F)cc1 (configuration not stated) the inhibition (SUP-B15 [1]) was “inactive” and the inhibition (REH [2]) was “Active”.
In the case of CC1(C)C(C(=O)N2CCN(c3cnccn3)CC2)C1c1ccc(F)cc1 (configuration not stated), the inhibition (SUP-B15 [1]) is reported as “inactive” and the inhibition (REH [2]) is reported as “Active”.
CC1(C)C(C(=O)N2CCC3(CCCO3)CC2)C1c1ccc(F)cc1 (configuration not stated) was tested, and the inhibition (SUP-B15 [1]) was “inactive” and the inhibition (REH [2]) was “Active”.
CN1CC2(CCC1=O)CCN(C(=O)C1C(c3ccc(F)cc3)C1(C)C)CC2 (configuration not stated) was tested, and the inhibition (SUP-B15 [1]) was “inactive” and the inhibition (REH [2]) was “Active”.
In the case of CCc1c(C)nn(CCNC(=O)C2C(c3ccc(F)cc3)C2(C)C)c1C (configuration not stated), the inhibition (SUP-B15 [1]) is reported as “Active”, the Activity (REH [3]) is reported as “Active” and the IC50 (REH [4]) is reported as 16.5 µM. For the same molecule, the Activity (REH [5]) was “Active”, the inhibition at 50 µM (REH [2]) was > 50% and the Activity (REH [6]) was “Active”. For the same molecule, the Activity (REH [7]) was “Active”, the fraction unbound at up to 100 µM (Albumin) was > 0.95 and the IC50 (SUP-B15 [8]) was 44.7 µM.
For Cc1cc(CNC(=O)C2C(c3ccc(F)cc3)C2(C)C)ccn1 (configuration not stated), the inhibition (SUP-B15 [1]) was “inactive” and the inhibition (REH [2]) was “Active”.
In the case of CC1(C)C(C(=O)NCC2CCC(C(=O)O)CC2)C1c1ccc(F)cc1 (configuration not stated), the inhibition (SUP-B15 [1]) is reported as “inactive” and the inhibition (REH [2]) is reported as “Active”.
Cc1cnc(CNC(=O)C2C(c3ccc(F)cc3)C2(C)C)cn1 (configuration not stated) was tested, and the inhibition (SUP-B15 [1]) was “inactive” and the inhibition (REH [2]) was “Active”.
